Bioassay records: PubChem, Broad Institute
PGC1a acetyl inh: modulators of PGC1a acetylation. hit rate 0.17% among 350,000. inhibition, % at 15.6 µM. U2OS PGC1a acetylation, AlphaScreen anti-acetyl-lysine; with virally co-expressed GCN5 acetyltransferase;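 active means every replicate shows inhibition of at least 40%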;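 further: 0% = neutral control wells and 100% = positive control wells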
Env fusion inh: blocks HIV Env-driven cell-cell fusion; HeLa-JRFL Env/CEM21 cell fusion, luciferase; hit rate 1.1% among 360,000; inhibition, % at 12.3 µM;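 active means mean replicate inhibition score of at least 50 and every replicate individually at or above 50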;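 further: 0% = plate neutral controls and 100% = maraviroc near 300 nM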
FN deposition inh: fibronectin deposition inhibition. AH1F fibroblasts, Alexa488-fibronectin deposition fluorescence, overnight. inhibition, % at 12.6 µM. hit rate 0.086% among 350,000. AID 743247;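 active means mean inhibition across replicates of 30% or more, regardless of how many single replicates reach that level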;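 further: positive control wells lacked labelled fibronectin entirely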
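Assay system: AH1F fibroblasts / Quantity: 10000 cells per well / Medium: DMEM plus 2% serum, read in PBS / Reagent: labelled fibronectin 24 nM / Dosing: single dose, pinned / Times: 1 h cell attachment, overnight exposure to compound and label / Signal: fluorescence, ex 485 nm, em 525 nm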
FGF22 binding-1: shifts melting point of recombinant human FGF22 | Q9HCT0 | recombinant FGF22 thermal shift, SYPRO orange fluorescence; percent of sucrose octasulfate shift, DMSO zero | activity (Tm shift, normalised), % at 9.99 µM | hit rate 1.5% among 340,000;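 active means mean Tm shift, scaled 0 neutral to 100 positive control, at about 1.3% or above, every replicate too, limit read from the data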
Target sequence (Q9HCT0 whole entry, looked up): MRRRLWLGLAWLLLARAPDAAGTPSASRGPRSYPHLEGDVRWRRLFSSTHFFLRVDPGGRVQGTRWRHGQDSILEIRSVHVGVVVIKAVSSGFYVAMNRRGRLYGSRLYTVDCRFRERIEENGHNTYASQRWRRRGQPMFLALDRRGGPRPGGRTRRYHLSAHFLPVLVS
EWS-Fli block: EWS/Fli transcriptional activity inhibition; A673 NR0B1-luciferase reporter, viability-normalised; inhibition, % at 12.6 µM; hit rate 0.67% among 350,000; AID 651661;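 active means mean inhibition of at least 50% after viability correction, with every replicate also passing that limit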;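 further: firefly luciferase signal divided by Alamar Blue viability fluorescence both relative to DMSO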
PAX8 inh HTS: lowers PAX8-driven luciferase in RMG-I cells; hit rate 1.2% among 360,000; AID 652154; RMG-I TPO-luciferase reporter, SteadyGlo, 24 h; inhibition, % at 12.6 µM;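 active means mean replicate inhibition at least 60% with every replicate also reaching 60%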;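 further: luciferase light reporting Pax8 driven TPO promoter activity; plate controls were median of neutral control wells for no effect and mitoxantrone controls for full effect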
FGF22 binding-2: binds human FGF22 shifting its melting temperature; shares compounds with FGF22 binding-1; recombinant FGF22 thermal shift, SYPRO orange fluorescence; thermal shift activity, °C (ΔTm) at 38 µM; hit rate 2% among 1,000; AID 720646;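 active means fitted rise in melting shift crosses a set limit at or below the top valid dose tested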
TSA no protein: compound-only SYPRO artifact for FGF22 binders | AID 743019 | shares compounds with FGF22 binding-1 | compound-only SYPRO orange thermal shift counter-screen, no protein | hit rate 2% among 1,000 | AC50, µM (highest dose often 38 µM);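 active means rising signal whose fitted curve reaches the 0.54 level within the top valid dose, showing a melting point, actives reach about 13 µM in these data; inactive means the rest, including activity in the opposite direction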; further: value is where the raw curve crosses a fixed level and not half-maximal
An asterisk follows results filed as active; i = inactive; . = not tested or not shown; [ ] = remark or other dose. Rows were chosen to be rich in hits. Some 3.1% of all compounds tested hit in one or more screens of this group.

SMILES | PGC1a acetyl inh | Env fusion inh | FN deposition inh | FGF22 binding-1 | EWS-Fli block | PAX8 inh HTS | FGF22 binding-2 | TSA no protein
COc1cc(OC)c2ccc(=O)oc2c1C(CC(=O)N1CCCC1)c1ccc(N(C)C)cc1 (stereo unspecified) | . | -35 | -8 | 0 | 2 | 8 | . | .
CCC(=O)Nc1ccc2c(c1)C(=O)N(C)[C@H]1CC[C@H](CC(=O)Nc3ccc(C(C)C)cc3)O[C@@H]1CO2 | 7 | -5[16.7 µM] | 9 | . | 4 | -2 | . | .
Cc1ccccc1S(=O)(=O)Nc1ccc2c(c1)C(=O)N(C)[C@H]1CC[C@H](CC(=O)O)O[C@@H]1CO2 | 0 | -6[16.7 µM] | 5 | . | 0 | -4 | . | .
CCC(=O)N1CCC2(CC1)CN(Cc1ccccc1Cl)[C@H](CO)c1c2c2ccc(OC)cc2n1C | -2 | . | . | 0 | 9 | 10 | . | .
COc1ccc(-c2coc3c(C(=O)NCCc4ccccc4)cccc23)c(C)c1 | -8 | 55* | -11 | 0 | -32 | 8 | . | .
C[C@@H]1CN([C@@H](C)CO)S(=O)(=O)c2ccc(C3=CCCC3)cc2O[C@@H]1CN(C)C(=O)Nc1ccc2c(c1)OCO2 | -16 | -65[16.7 µM] | 1 | 2.0* | 29 | 0 | -0.042[42 µM] | i
O=C(CCl)Nc1cn(-c2ccccc2)nc1-c1ccccc1 | 16 | -2 | -4 | 43* | 17 | -25 | . | .
CCc1ccc(N2CC(C(=O)OCC(=O)Nc3ccc(C(C)=O)cc3)CC2=O)cc1 (stereo unspecified) | 2 | 3 | 6 | 1.9* | 4 | 0 | -0.51 | i
O=C(C[C@@H]1CC[C@@H]2[C@H](COC[C@@H](O)CN2S(=O)(=O)c2cccc(F)c2)O1)Nc1ccc(-c2ccccc2)cc1 | -4 | . | -5 | 1.8* | -28 | 15 | 0.07[42 µM] | i
CCCCc1c(-c2ccccc2OC)ncn1CCc1ccccc1 | . | 13 | 5 | 0 | 19 | 12 | . | .
NC(=O)Nc1ccc(C(=O)OCC(=O)Nc2sccc2C(N)=O)cc1 | . | 3 | 8 | 1.5* | -37 | -35 | 0.045 | i
C=C(C1=CCN(S(=O)(=O)C(C)(C)C)[C@H]1CCO)c1ccccc1 | -1 | 2 | 19 | 15* | 3 | -16 | 0.047 | i
COc1cccc2c1C(=N)c1c(O)c3c(c(O)c1C2=O)CC(O)(C(C)=O)CC3OC1CC(N)C(O)C(C)O1 (stereo unspecified) | 2 | . | . | . | . | . | . | .
CCOc1ccc2c(c1)[N+](C)(C)C(C)(C)C=C2C | 3 | 0 | 5 | . | 16 | 21 | . | .
C[C@@H]1CCCCO[C@@H](CN(C)C(=O)Nc2ccc(F)cc2)[C@@H](C)CN([C@H](C)CO)C(=O)c2cc(NS(=O)(=O)c3ccc(Cl)cc3)ccc2O1 | 11 | -9[16.7 µM] | -3 | . | -5 | 9 | . | .
O=C(CCl)N(Cc1cc(=O)[nH]c2ccccc12)c1ccccc1 | . | 11 | -1 | 0 | 15 | 53 | . | .
C[C@H]1CCCCO[C@@H](CN(C)C(=O)C2CCCCC2)[C@@H](C)CN([C@@H](C)CO)C(=O)c2cc(NC(=O)c3ccccc3)ccc2O1 | -1 | -82[16.7 µM] | . | 0 | 3 | . | . | .
O=C(O)CN1C(=O)C2C3C=CC(C3)C2C1=O (stereo unspecified) | 0 | 4 | -1 | 0 | -3 | 1 | . | .
COC(=O)C1=CN(c2ccc(OC)cc2)C(N)=C(C#N)C1c1ccc(OC)cc1 (stereo unspecified) | . | -20 | . | 0 | -1 | 6 | . | .
O=C(O)c1ccc(NC(=O)c2cn(-c3ccccc3)nc2-c2ccccc2)cc1 | -16 | -46 | -8 | . | -21 | -86 | . | .
CC(C)C#Cc1cnc2c(c1)C(=O)N([C@@H](C)CO)C[C@@H](C)[C@H](CN(C)C(=O)c1cnccn1)O2 | -4 | -5[16.7 µM] | -2 | 1.3* | -10 | . | 0.028 | i
O=C(C[C@H]1CC[C@@H]2[C@H](COC[C@H](O)CN2Cc2cc(F)ccc2F)O1)NCc1ccccc1 | 1 | . | -2 | 0 | 0 | 7 | . | .
CC(C)(C)OC(=O)N1CCN(C(=O)c2ncn3c2c(=O)[nH]c2ccccc23)CC1 | -17 | . | 4 | 0 | -4 | 2 | . | .
CN(C)S(=O)(=O)n1cnc([C@@H]2[C@@H]3C(=O)OC[C@@H]3C[C@]23N=CN(Cc2ccccc2)C3=O)c1 | 15 | -67 | -6 | 29* | -22 | 4 | 0.15 | i
CCOc1ccc(N(CC(=O)NCCSc2ccccn2)S(=O)(=O)c2ccc(Cl)cc2)cc1 | . | 38 | 15 | 29* | 13 | 18 | 0.2 | i
SMILES | PGC1a acetyl inh | Env fusion inh | FN deposition inh | FGF22 binding-1 | EWS-Fli block | PAX8 inh HTS | FGF22 binding-2 | TSA no protein
O=C(N/N=C/c1ccncc1)c1cc2ccccc2o1 | . | 17 | -7 | 1.8* | 10 | -23 | 0.023 | i
CCN1CCc2c(sc(NC(=O)c3ccc(S(=O)(=O)N(CC)c4ccccc4)cc3)c2C(N)=O)C1 | . | 12 | 0 | 28* | 49 | . | 0.017 | i
C[C@H]1CN([C@@H](C)CO)C(=O)c2cccc(NS(=O)(=O)c3cccs3)c2O[C@H]1CN(C)CC1CC1 | 6 | 5[16.7 µM] | . | 0 | 6 | -31 | . | .
CCn1c(=O)[nH]c(=O)c2c(N)c(C(=O)c3cc(F)ccc3F)sc21 | 7 | 8 | 12 | 28* | 20 | -70 | -0.096 | i
C[C@@H]1CN([C@@H](C)CO)C(=O)c2cc(NC(=O)NC3CCCCC3)ccc2O[C@@H](C)CCCCO[C@H]1CN(C)Cc1ccc(C(F)(F)F)cc1 | 5 | -43[16.7 µM] | . | 0 | -13 | 78* | . | .
COc1ccccc1/C=C/CN1CCN(Cc2ccc(C)o2)C(CCO)C1 (stereo unspecified) | 6 | 2 | 4 | . | . | 16 | . | .
O=C(CN1CCCC1)Nc1ccc(OC(F)(F)F)cc1 | -8 | 5 | -16 | 26* | -27 | -21 | 0.11 | i
C[C@H]1CCCCO[C@H](CN(C)C(=O)Nc2ccc(C(F)(F)F)cc2)[C@@H](C)CN([C@@H](C)CO)C(=O)c2cc(NC(=O)C3CCCCC3)ccc2O1 | 21 | 31[16.7 µM] | . | 0 | -6 | 41 | . | .
COc1ccc(S(=O)(=O)N(C)C[C@@H]2Oc3ccc(NC(=O)Nc4ccccc4)cc3CC(=O)N([C@H](C)CO)C[C@@H]2C)cc1 | -11 | 23[16.7 µM] | . | 1.7* | 3 | 8 | 0.036[42 µM] | i
COc1c(O)ccc(/C=C(\C#N)c2nc3ccccc3[nH]2)c1[N+](=O)[O-] | -13 | -6 | -4 | 1.4* | . | -55 | -0.11 | i
Cc1cccc(S(=O)(=O)N2CCCCN3[C@@H](CO)[C@@H](c4ccc(C#C[C@H](C)O)cc4)[C@@H]3C2)c1 | 12 | . | . | 1.3* | 7 | 10 | -0.087[42 µM] | i
